Source: ChEMBL document CHEMBL4706633, “Design, Synthesis, and Biological Evaluation of a Series of Oxazolone Carboxamides as a Novel Class of Acid Ceramidase Inhibitors” (J Med Chem, 2020)
Active and inactive are the calls of the source. The calls are words filed in the database; no cut-off is given here.

What was measured:
[1] = target: T1, Acid ceramidase (Homo sapiens) (UniProt Q13510); test: Inhibition of acid ceramidase in human SH-SY5Y cells assessed as reduction in sphingosine level at 10 uM incubated for 1 to 6 hrs by LC-MS analysis; format: cell-based; conditions: time 1-6 hrs
T1 sequence (whole entry): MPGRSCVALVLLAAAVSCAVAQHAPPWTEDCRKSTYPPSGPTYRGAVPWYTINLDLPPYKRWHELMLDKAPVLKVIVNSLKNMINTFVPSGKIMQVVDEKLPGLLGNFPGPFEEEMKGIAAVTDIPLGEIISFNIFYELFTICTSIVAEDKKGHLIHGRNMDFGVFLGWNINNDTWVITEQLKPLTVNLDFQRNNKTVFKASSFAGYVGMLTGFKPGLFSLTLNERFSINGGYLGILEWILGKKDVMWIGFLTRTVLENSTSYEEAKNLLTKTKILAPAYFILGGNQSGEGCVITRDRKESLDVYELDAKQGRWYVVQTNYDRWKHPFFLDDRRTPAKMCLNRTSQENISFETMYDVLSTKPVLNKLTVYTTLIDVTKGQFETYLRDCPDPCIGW
Outline: (§1)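 SH-SY5Y neuroblastoma cultures were treated at 10 μM for 1, 3 or 6 h. Intracellular sphingolipids (Cer, So, SM, HexCer) were then identified and quantified by LC/MS.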

[2] = target: T1, Acid ceramidase (Homo sapiens); test: Inhibition of acid ceramidase in human SH-SY5Y cells assessed as intracellular accumulation of Cer (d18:0/16:0) at 1 to 10 uM incubated for 3 hrs by LC-MS analysis; format: cell-based; conditions: dose 1-10 µM
Outline: (§2)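 SH-SY5Y human neuroblastoma cells were exposed for 3 h at 1, 2.5, 5 or 10 μM. Cellular sphingolipids (Cer species, So, SM, HexCer) were quantified by LC/MS. Data are means ± SEM of at least six determinations, with experiments repeated twice. Significance was taken at p < 0.05.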

[3] = target: T2, N-acylethanolamine-hydrolyzing acid amidase (Homo sapiens) (UniProt Q02083); test: Inhibition of human NAAA up to 125 uM; conditions: dose microM <=125
T2 sequence (whole entry): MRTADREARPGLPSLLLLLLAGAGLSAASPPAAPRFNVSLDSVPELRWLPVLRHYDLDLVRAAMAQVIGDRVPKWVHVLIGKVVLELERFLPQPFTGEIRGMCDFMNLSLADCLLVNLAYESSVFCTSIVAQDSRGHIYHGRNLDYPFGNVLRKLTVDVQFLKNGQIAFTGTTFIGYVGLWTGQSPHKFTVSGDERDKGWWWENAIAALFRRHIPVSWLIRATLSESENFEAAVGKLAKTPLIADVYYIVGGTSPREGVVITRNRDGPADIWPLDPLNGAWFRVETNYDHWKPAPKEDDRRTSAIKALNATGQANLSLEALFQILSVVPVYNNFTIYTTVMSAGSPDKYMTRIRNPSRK

SH-SY5Y [4] = test: Effect on SM (d18:1/16:0) levels in human SH-SY5Y cells at 10 uM incubated for 1 to 6 hrs by LC-MS analysis; format: functional, cell-based; conditions: time 1-6 hrs; outline: as §1
[5] = Volume of distribution at steady state in C57BL/6 mouse at 3 mg/kg, iv measured up to 4 hrs by LC/MS-MS analysis; format: ADME, organism-based; conditions: in vivo
Outline: (§3)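 C57BL/6 mice were dosed intravenously at 3 mg/kg or orally at 10 mg/kg. Plasma PK parameters were derived per route: clearance, Vdss and t1/2 after i.v. dosing, and tmax, Cmax, t1/2 and AUC after oral dosing. Oral bioavailability F was estimated from the oral and i.v. exposures.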

[6] = target: T1, Acid ceramidase (Homo sapiens); test: Irreversible covalent inhibition of human acid ceramidase using N-lauroyl ceramide incubated for 1 hr by LC/MS analysis
[7] = Elimination half life in C57BL/6 mouse at 3 mg/kg, iv measured up to 4 hrs by LC/MS-MS analysis; format: ADME, organism-based; conditions: in vivo; outline: as §3
[8] = Tmax in C57BL/6 mouse at 10 mg/kg, po measured up to 4 hrs by LC/MS-MS analysis; format: ADME, organism-based; conditions: in vivo; outline: as §3
[9] = Cmax in C57BL/6 mouse at 10 mg/kg, po measured up to 4 hrs by LC/MS-MS analysis; format: ADME, organism-based; design: route oral, dose 10 mg/kg, time <=4; conditions: in vivo; outline: as §3
[10] = Stability in mouse liver microsomes at 4.6 uM in presence of NADPH after 60 mins by LC/MS-MS analysis; format: ADME, Microsome; conditions: read-out: Stabilty
Outline: (§4)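 Kinetic aqueous solubility was measured in PBS, pH 7.4. Metabolic stability was measured as t1/2 in mouse plasma and mouse liver microsomes, with microsomal data also given as % compound remaining at 1 h. Values are means of at least two independent experiments, each in two technical replicates.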

SH-SY5Y [11] = test: Effect on HexCer (d18:1/16:0) levels in human SH-SY5Y cells at 1 to 10 uM incubated for 3 hrs by LC-MS analysis; format: functional, cell-based; conditions: dose 1-10 µM; outline: as §2
[12] = Half life in mouse liver microsomes at 4.6 uM in presence of NADPH by LC/MS-MS analysis; format: ADME, Microsome; outline: as §4
[13] = AUC in C57BL/6 mouse at 3 mg/kg, iv measured up to 4 hrs by LC/MS-MS analysis; format: ADME, organism-based; design: route intravenous, dose 3 mg/kg, time <=4; conditions: in vivo
[14] = Elimination half life in C57BL/6 mouse at 10 mg/kg, po measured up to 4 hrs by LC/MS-MS analysis; format: ADME, organism-based; conditions: in vivo; outline: as §3
[15] = target: T1, Acid ceramidase (Homo sapiens); test: Inhibition of acid ceramidase in human SH-SY5Y cells assessed as intracellular accumulation of Cer (d18:1/16:0) at 10 uM incubated for 1 to 6 hrs by LC-MS analysis; format: cell-based; conditions: time 1-6 hrs; outline: as §1
[16] = target: T1, Acid ceramidase (Homo sapiens); test: Inhibition of acid ceramidase in human SH-SY5Y cells assessed as reduction in sphingolipid levels at 1 to 10 uM incubated for 3 hrs by LC-MS analysis; format: cell-based; conditions: dose 1-10 µM; outline: as §2
[17] = Volume of distribution at steady state in C57BL/6 mouse at 10 mg/kg, po measured up to 4 hrs by LC/MS-MS analysis; format: ADME, organism-based; conditions: in vivo
[18] = Kinetic solubility in pH 7.4 PBS buffer at 250 uM incubated for 1 hr by UPLC/MS analysis; format: physicochemical; conditions: read-out: Kinetic_solubility; outline: as §4
[19] = target: T1, Acid ceramidase (Homo sapiens); test: Inhibition of acid ceramidase in human SH-SY5Y cells assessed as reduction in sphingolipid levels at 10 uM incubated for 1 to 6 hrs by LC-MS analysis; format: cell-based; conditions: time 1-6 hrs, TDE = time-dependent effect; outline: as §1
[20] = target: T1, Acid ceramidase (Homo sapiens); test: Inhibition of acid ceramidase in human SH-SY5Y cells assessed as reduction in sphingosine level at 1 to 10 uM incubated for 3 hrs by LC-MS analysis; format: cell-based; conditions: dose 1-10 µM; outline: as §2
[21] = target: T1, Acid ceramidase (Homo sapiens); test: Inhibition of acid ceramidase in human SH-SY5Y cells assessed as intracellular accumulation of Cer (d18:1/16:0) at 1 to 10 uM incubated for 3 hrs by LC-MS analysis; format: cell-based; conditions: dose 1-10 µM; outline: as §2
[22] = AUC in C57BL/6 mouse at 10 mg/kg, po measured up to 4 hrs by LC/MS-MS analysis; format: ADME, organism-based; design: route oral, dose 10 mg/kg, time <=4; conditions: in vivo; outline: as §3
[23] = Half life in mouse plasma at 2 uM by LC/MS-MS analysis; format: ADME, cell-free; outline: as §4
SH-SY5Y [24] = test: Effect on SM (d18:1/16:0) levels in human SH-SY5Y cells at 1 to 10 uM incubated for 3 hrs by LC-MS analysis; format: functional, cell-based; conditions: dose 1-10 µM; outline: as §2
[25] = target: T1, Acid ceramidase (Homo sapiens); test: Inhibition of acid ceramidase in human SH-SY5Y cells assessed as intracellular accumulation of Cer (d18:0/16:0) at 10 uM incubated for 1 to 6 hrs by LC-MS analysis; format: cell-based; conditions: time 1-6 hrs; outline: as §1
Acid ceramidase = target: T3, Acid ceramidase (Homo sapiens, UniProt Q13510); test: Inhibition of human acid ceramidase using Rbm14-12 fluorogenic substrate incubated for 1 hr by fluorescence assay; conditions: read-out: IC50
T3 sequence (Q13510 whole entry): T1 sequence (whole entry)

[26] = Clearance in C57BL/6 mouse at 10 mg/kg, po measured up to 4 hrs by LC/MS-MS analysis; format: ADME, organism-based; conditions: in vivo
[27] = Oral bioavailability in C57BL/6 mouse at 10 mg/kg measured up to 4 hrs by LC/MS-MS analysis; format: ADME, organism-based; conditions: in vivo; outline: as §3
SH-SY5Y [28] = test: Effect on HexCer (d18:1/16:0) levels in human SH-SY5Y cells at 10 uM incubated for 1 to 6 hrs by LC-MS analysis; format: functional, cell-based; conditions: time 1-6 hrs; outline: as §1

For `CCCCCNC(=O)n1cc(-c2ccc(F)cc2C2CCN(C)CC2)oc1=O`, the inhibition [1] was “Active”, the inhibition [2] was “Dose-dependent effect” and the inhibition [3] was “inactive”. The Activity (SH-SY5Y [4]) was “inactive”, the Vdss [5] was 12.426 L/kg and the inhibition [6] was “Active”. The “beta t1/2” value [7] was 1.98 h, the Tmax [8] was 0.5 h and the Cmax [9] was 278 ng/mL. For the same molecule, the remaining at 1 h, 4.6 µM [10] was 74%, the Activity (SH-SY5Y [11]) was “inactive” and the t1/2 [12] was greater than 1 h. For the same molecule, the AUC [13] was 31978 ng·min/mL, the “beta t1/2” value [14] was 2.45 h and the inhibition [15] was “Active”. For the same molecule, the inhibition [16] was “Dose-dependent effect”, the Vdss [17] was 32.877 L/kg and the solubility kinetic at 1 h, 250 µM [18] was greater than 250 µM. For the same molecule, the inhibition [19] was “Tde”, the inhibition [20] was “Dose-dependent effect” and the inhibition [21] was “Dose-dependent effect”. The AUC [22] was 42525 ng·min/mL, the t1/2 [23] was 1.83 h and the Activity (SH-SY5Y [24]) was “inactive”. For the same molecule, the inhibition [25] was “Active”, the IC50 (Acid ceramidase) was 129 nM and the CL/F [26] was 155 mL/min/kg. For the same molecule, the F [27] was 40% and the Activity (SH-SY5Y [28]) was “inactive”.
